According to ChEMBL document CHEMBL5104202, “Structure-Uptake Relationship Studies of Oxazolidinones in Gram-Negative ESKAPE Pathogens” (J Med Chem, 2022):
Converted amounts (≈) assume the structure as drawn.

What was measured:
Klebsiella pneumoniae [1] = experiment: Antibacterial activity against multidrug resistant Klebsiella pneumoniae ATCC43816 assessed as inhibition of bacterial growth incubated for 24 hrs in M9-MOPS medium by twofold serial dilution method; assay type: functional
Klebsiella pneumoniae [2] = experiment: Antibacterial activity against multidrug resistant Klebsiella pneumoniae ATCC43816 assessed as inhibition of bacterial growth incubated for 24 hrs in MHI medium by twofold serial dilution method; assay type: functional
Klebsiella aerogenes = experiment: Antibacterial activity against multidrug resistant Klebsiella aerogenes ATCC13048 assessed as inhibition of bacterial growth incubated for 24 hrs in M9-MOPS medium by twofold serial dilution method; assay type: functional
Klebsiella pneumoniae [3] = experiment: Antibacterial activity against multidrug resistant Klebsiella pneumoniae ATCC13883 assessed as inhibition of bacterial growth incubated for 24 hrs in M9-MOPS medium by twofold serial dilution method; assay type: functional
Klebsiella pneumoniae [4] = experiment: Antibacterial activity against multidrug resistant Klebsiella pneumoniae ATCC13883 assessed as inhibition of bacterial growth incubated for 24 hrs in MHI medium by twofold serial dilution method; assay type: functional
Pseudomonas aeruginosa [5] = experiment: Antibacterial activity against multidrug resistant Pseudomonas aeruginosa BAA 2109 assessed as inhibition of bacterial growth incubated for 24 hrs in […] medium by twofold serial dilution method; assay type: functional
Pseudomonas aeruginosa [6] = experiment: Antibacterial activity against multidrug resistant Pseudomonas aeruginosa BAA 2109 assessed as inhibition of bacterial growth incubated for 24 hrs in MHI medium by twofold serial dilution method; assay type: functional
Pseudomonas aeruginosa [7] = experiment: Antibacterial activity against multidrug resistant Pseudomonas aeruginosa BAA 2108 assessed as inhibition of bacterial growth incubated for 24 hrs in M9-MOPS medium by twofold serial dilution method; assay type: functional
Pseudomonas aeruginosa [8] = experiment: Antibacterial activity against multidrug resistant Pseudomonas aeruginosa BAA 2108 assessed as inhibition of bacterial growth incubated for 24 hrs in MHI medium by twofold serial dilution method; assay type: functional
Acinetobacter baumannii [9] = experiment: Antibacterial activity against multidrug resistant Acinetobacter baumannii Ab5075 assessed as inhibition of bacterial growth incubated for 24 hrs in M9-MOPS medium by twofold serial dilution method; assay type: functional
Acinetobacter baumannii [10] = experiment: Antibacterial activity against multidrug resistant Acinetobacter baumannii Ab5075 assessed as inhibition of bacterial growth incubated for 24 hrs in MHI medium by twofold serial dilution method; assay type: functional
Acinetobacter baumannii [11] = experiment: Antibacterial activity against multidrug resistant Acinetobacter baumannii AYE assessed as inhibition of bacterial growth incubated for 24 hrs in M9-MOPS medium by twofold serial dilution method; assay type: functional
Acinetobacter baumannii [12] = experiment: Antibacterial activity against multidrug resistant Acinetobacter baumannii AYE assessed as inhibition of bacterial growth incubated for 24 hrs in MHI medium by twofold serial dilution method; assay type: functional
Acinetobacter baumannii [13] = experiment: Antibacterial activity against efflux pump lacking Acinetobacter baumannii assessed as inhibition of bacterial growth; assay type: functional, organism-based
Acinetobacter baumannii [14] = experiment: Antibacterial activity against efflux pump lacking/recombinant OM pore producing Acinetobacter baumannii assessed as inhibition of bacterial growth; assay type: functional, organism-based
Acinetobacter baumannii [15] = experiment: Antibacterial activity against recombinant OM pore producing Acinetobacter baumannii assessed as inhibition of bacterial growth; assay type: functional, organism-based
Acinetobacter baumannii [16] = experiment: Antibacterial activity against wild type Acinetobacter baumannii assessed as inhibition of bacterial growth; assay type: functional, organism-based
Escherichia coli [17] = experiment: Antibacterial activity against wild type Escherichia coli assessed as inhibition of bacterial growth; assay type: functional, organism-based
Escherichia coli [18] = experiment: Antibacterial activity against recombinant OM pore producing Escherichia coli assessed as inhibition of bacterial growth; assay type: functional, organism-based
Escherichia coli [19] = experiment: Antibacterial activity against efflux pump lacking Escherichia coli assessed as inhibition of bacterial growth; assay type: functional, organism-based
Escherichia coli [20] = experiment: Antibacterial activity against efflux pump lacking/recombinant OM pore producing Escherichia coli assessed as inhibition of bacterial growth; assay type: functional, organism-based
Pseudomonas aeruginosa [21] = experiment: Antibacterial activity against wild type Pseudomonas aeruginosa assessed as inhibition of bacterial growth; assay type: functional, organism-based
Pseudomonas aeruginosa [22] = experiment: Antibacterial activity against recombinant OM pore producing Pseudomonas aeruginosa assessed as inhibition of bacterial growth; assay type: functional, organism-based
Pseudomonas aeruginosa [23] = experiment: Antibacterial activity against efflux pump lacking Pseudomonas aeruginosa assessed as inhibition of bacterial growth; assay type: functional, organism-based
Pseudomonas aeruginosa [24] = experiment: Antibacterial activity against efflux pump lacking/recombinant OM pore producing Pseudomonas aeruginosa assessed as inhibition of bacterial growth; assay type: functional, organism-based
Acinetobacter baumannii [25] = experiment: Antibacterial activity against efflux pump lacking/recombinant OM pore producing Acinetobacter baumannii incubated for 24 hrs by twofold serial dilution method; assay type: functional
In short: (§1)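 MICs by twofold serial dilution in 96-well plates from 10 mM DMSO stocks. Cultures grown in the indicated media; for E. coli, A. baumannii and P. aeruginosa, inducers were 0.1% arabinose, 1% arabinose and 0.1 mM IPTG respectively.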

Escherichia coli [26] = experiment: Antibacterial activity against efflux pump lacking/recombinant OM pore producing Escherichia coli incubated for 24 hrs by twofold serial dilution method; assay type: functional
In short: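 E. coli efflux-knockout/hyperporinated strain grown in M9 medium with 50 mM MOPS (pH 7.2) and 0.2% xylose. OM pore induced with 0.1% arabinose. Compounds come from 10 mM DMSO stocks and are twofold serially diluted in 96-well plates.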

Pseudomonas aeruginosa [27] = experiment: Antibacterial activity against efflux pump lacking/recombinant OM pore producing Pseudomonas aeruginosa incubated for 24 hrs by twofold serial dilution method; assay type: functional; in short: as §1
Escherichia coli [28] = experiment: Antibacterial activity against Escherichia coli SQ110 DTC G2032A incubated for 24 hrs by twofold serial dilution method; assay type: functional
In short: (§2)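 E. coli SQDTC (TolC-deficient, single rRNA operon) carrying LZD-resistant 23S rRNA substitutions. Compounds come from 10 mM DMSO stocks and are twofold serially diluted in 96-well plates.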

Staphylococcus aureus = experiment: Antibacterial activity against Staphylococcus aureus ATCC 25923 incubated for 24 hrs by twofold serial dilution method; assay type: functional; in short: as §1
Escherichia coli [29] = experiment: Antibacterial activity against Escherichia coli SQ110 DTC incubated for 24 hrs by twofold serial dilution method; assay type: functional; in short: as §1
Escherichia coli [30] = experiment: Antibacterial activity against Escherichia coli SQ110 incubated for 24 hrs by twofold serial dilution method; assay type: functional; in short: as §1
Escherichia coli [31] = experiment: Antibacterial activity against Escherichia coli SQ110 DTC C2610A incubated for 24 hrs by twofold serial dilution method; assay type: functional; in short: as §2
Pseudomonas aeruginosa [32] = experiment: Selectivity ratio of IC50 for efflux pump lacking Pseudomonas aeruginosa to IC50 for efflux pump lacking/OM pore producing Pseudomonas aeruginosa; assay type: functional
In short: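 OM impact ratio (E/PE) is the M9-MOPS growth IC50 in the efflux-lacking strain divided by that in the efflux-lacking/pore-producing strain.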

Pseudomonas aeruginosa [33] = experiment: Selectivity ratio of IC50 for OM pore producing Pseudomonas aeruginosa to IC50 for efflux pump lacking/OM pore producing Pseudomonas aeruginosa; assay type: functional
In short: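 Efflux impact ratio (P/PE) is the M9-MOPS growth IC50 in the pore-producing strain divided by that in the efflux-lacking/pore-producing strain.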

Klebsiella pneumoniae [34] = experiment: Antibacterial activity against multidrug resistant Klebsiella pneumoniae ATCC43816 assessed as inhibition of bacterial growth incubated for 24 hrs in MHI medium by twofold serial dilution method; conditions: ATCC43816, 24 h

CC(=O)NC[C@H]1CN(c2ccc(N3CCOCC3)c(F)c2)C(=O)O1 [LINEZOLID]
MIC (Klebsiella pneumoniae [1]): > 200 µM | MIC (Klebsiella pneumoniae [2]): > 200 µM | MIC (Klebsiella aerogenes): > 200 µM | MIC (Klebsiella pneumoniae [3]): ≥ 200 µM | MIC (Klebsiella pneumoniae [4]): > 200 µM | MIC (Pseudomonas aeruginosa [5]): > 200 µM | MIC (Pseudomonas aeruginosa [6]): > 200 µM | MIC (Pseudomonas aeruginosa [7]): > 200 µM | MIC (Pseudomonas aeruginosa [8]): > 200 µM | MIC (Acinetobacter baumannii [9]): ≥ 200 µM | MIC (Acinetobacter baumannii [10]): > 200 µM | MIC (Acinetobacter baumannii [11]): 200 µM (≈ 67.5 µg/mL) | MIC (Acinetobacter baumannii [12]): > 200 µM | IC50 (Acinetobacter baumannii [13]): 4.9 µM | IC50 (Acinetobacter baumannii [14]): 4 µM | IC50 (Acinetobacter baumannii [15]): 9.2 µM | IC50 (Acinetobacter baumannii [16]): 33.4 µM | IC50 (Escherichia coli [17]): > 100 µM | IC50 (Escherichia coli [18]): 18 µM | IC50 (Escherichia coli [19]): 8.7 µM | IC50 (Escherichia coli [20]): 9.3 µM | IC50 (Pseudomonas aeruginosa [21]): > 100 µM | IC50 (Pseudomonas aeruginosa [22]): 19.8 µM | IC50 (Pseudomonas aeruginosa [23]): 24.7 µM | IC50 (Pseudomonas aeruginosa [24]): 1.7 µM | MIC (Acinetobacter baumannii [25]): 25 µM | MIC (Escherichia coli [26]): 25 µM | MIC (Pseudomonas aeruginosa [27]): 12.5 µM | MIC (Escherichia coli [28]): > 100 µM | MIC (Staphylococcus aureus): 6.25 µM (≈ 2.11 µg/mL) | MIC (Escherichia coli [29]): 25 µM (≈ 8.43 µg/mL) | MIC (Escherichia coli [30]): > 100 µM | MIC (Escherichia coli [31]): 50 µM (≈ 16.9 µg/mL) | Ratio IC50 (Pseudomonas aeruginosa [32]): 15 | Ratio IC50 (Pseudomonas aeruginosa [33]): 12 | MIC (Klebsiella pneumoniae [34]): > 200 µM
